Assay outcomes deposited in PubChem BioAssay by several laboratories.
Calb FLC – C. albicans growth inhibition with fluconazole, primary screen, CaCi-2 strain, Alamar Blue fluorescence. C. albicans CaCi-2 (fluconazole-resistant clinical isolate) + fluconazole, 48 h. growth inhibition, % (concentration not given with the values). actives 0.57% (n = 300,000). AID 1979, 2009;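 active means growth inhibition above about 58% in most replicates, limit read from the data, passing the limit was not always enough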;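 further: all wells also contain fluconazole at 8 µg/ml as a sub-toxic cotreatment; 0% = median of DMSO wells and 100% = median of geldanamycin control wells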
MC4R ag barr – MC4R agonists recruiting beta-arrestin, primary screen, cell-based, luminescence, agonist arm of biased-ligand search. activation, % at 8.9 µM. Melanocortin receptor 4 (Homo sapiens), P32245. U2OS MC4R beta-arrestin complementation; percent of melanotan II response, DMSO zero. actives 0.98% (n = 360,000);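 active means activation above a per-plate cutoff, the mean activation of sample wells on that plate plus 3 SD, cut at about 8% in these data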
Target sequence (P32245 whole entry, looked up): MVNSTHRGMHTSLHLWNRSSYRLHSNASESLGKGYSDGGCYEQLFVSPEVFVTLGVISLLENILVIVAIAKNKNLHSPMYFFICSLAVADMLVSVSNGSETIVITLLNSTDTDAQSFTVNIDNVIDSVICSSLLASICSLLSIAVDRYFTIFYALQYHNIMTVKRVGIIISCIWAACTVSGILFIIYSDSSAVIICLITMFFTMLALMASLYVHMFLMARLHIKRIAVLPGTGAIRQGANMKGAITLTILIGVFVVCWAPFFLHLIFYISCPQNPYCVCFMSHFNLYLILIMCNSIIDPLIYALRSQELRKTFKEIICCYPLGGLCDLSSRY
MC4R antag cAMP – MC4R antagonists of cAMP signaling, primary screen, cell-based, TR-FRET, antagonist arm of biased-ligand search; AID 540295, 2011; actives 0.48% (n = 360,000); MC4R-expressing cells, MTII-stimulated cAMP, LANCE TR-FRET; inhibition, % at 6.5 µM;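 active means inhibition above its plate's cutoff, the mean of tested wells on that plate plus 3 SD, cut at about 29% in these data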;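 further: 0% = Melanotan II alone and 100% = Melanotan II plus saturating MCL0020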
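Assay system: U2OS cells stably expressing human melanocortin 4 receptor (MC4R) / Dosing: 6.5 µM / Timing: compound 30 min, challenge 1 h, detection 1 h / Measured by: Eu-cAMP/anti-cAMP TR-FRET, emission 671 nm / Replicates: singlicate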
Efflux pump inh – inhibitors of Candida efflux pumps in yeast, primary screen, S. cerevisiae, Nile Red, multiplex; S. cerevisiae Candida pump triplex; inhibition, % at 10 µM; actives 0.44% (n = 330,000); AID 485275, 2010;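 active means plate passing quality check with inhibition over a set limit, or well fluorescence over plate mean plus 4 SD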;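 further: Nile Red retained in pooled yeast measured as flow cytometry median fluorescence; 0% = buffer negative control and 100% = Enniatin B positive control; higher means more Nile Red kept so more efflux inhibition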
H9c2 TAG inh – inhibitors of triacylglycerol accumulation, primary screen, cell-based, uHTS, fluorescence, H9c2. inhibition, % at 12.5 µM. AID 651582, 2012. actives 0.66% (n = 230,000). H9c2 cells, Nile Red lipid (TAG) fluorescence; cells loaded with 200 µM oleic acid;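 active means pattern-corrected inhibition of lipid staining of at least 50% with the nuclear-stain viability signal not falling by more than 50%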;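 further: 0% = DMSO wells and 100% = triacsin C control wells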
GalR3 antagonist – GalR3 antagonists in HEK293 cells, primary screen, cell-based, fluorescence readout; Galanin receptor type 3 (Homo sapiens), O60755; HEK293 GalR3-CNG cAMP membrane potential fluorescence; galR3 body fused to GalR1 C-terminus; inhibition, % at 3 µM; actives 0.44% (n = 360,000);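 active means inhibition above the screen-wide average plus 3 SD, cut at about 13% in these data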;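 further: forskolin and galanin both at EC90 stimulate the cells; cAMP rise reported by CNG channel membrane potential dye signal; 0% = forskolin plus galanin with DMSO and 100% = forskolin alone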
Target sequence (O60755 1-299 limits assumed): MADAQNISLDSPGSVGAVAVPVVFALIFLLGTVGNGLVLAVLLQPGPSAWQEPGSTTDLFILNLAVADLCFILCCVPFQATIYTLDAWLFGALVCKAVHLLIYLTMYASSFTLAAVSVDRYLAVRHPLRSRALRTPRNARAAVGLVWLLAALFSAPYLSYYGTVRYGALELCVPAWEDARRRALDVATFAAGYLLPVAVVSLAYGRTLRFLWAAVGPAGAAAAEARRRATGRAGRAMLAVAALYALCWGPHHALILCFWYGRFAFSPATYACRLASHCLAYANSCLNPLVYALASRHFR
U2OS cAMP counter – nonselective cAMP signaling inhibitors, parental cells, counter-screen for MC4R biased antagonist project, cell-based, TR-FRET, U2OS, forskolin, triplicate. shares compounds with MC4R antag cAMP. AID 602193, 2012. LANCE TR-FRET. inhibition, % at 6.5 µM. actives 26% (n = 1,600);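 active means mean inhibition over triplicates above the low-control well mean plus 3 SD, set per campaign, cut at about 13% in these data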;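 further: signal is single emission at 671 nm which falls as cellular cAMP rises; 0% = forskolin-stimulated wells and 100% = buffer without forskolin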
MC4R cAMP antag – MC4R cAMP antagonists, retest, confirmation, cell-based, TR-FRET; inhibition, % at 6.5 µM; shares compounds with MC4R antag cAMP; MC4R-expressing cells, MTII-stimulated cAMP; actives 27% (n = 1,600); in the data active means inhibition above about 29%;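 further: 0% = agonist stimulated wells alone and 100% = agonist stimulated wells plus saturating reference antagonist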
* hit, by the source's call; x = not tested or not shown. An excerpt weighted towards active compounds, which were near 2.9% of everything screened.

SMILES	Calb FLC	MC4R ag barr	MC4R antag cAMP	Efflux pump inh	H9c2 TAG inh	GalR3 antagonist	U2OS cAMP counter	MC4R cAMP antag
Nc1ccc2nn(-c3cc([N+](=O)[O-])ccc3O)nc2c1	26	1	29*	0	x	-10	-1	6
CCOC(=O)CNC(=O)CCCCCC(=O)NCC(=O)OCC	5	0	9	0	x	-2	x	x
COc1cccc(OC)c1C(=O)NC(=O)Nc1c(C)cccc1C	-5	-2	29*	0	x	-5	0	0
Cc1nc2ccc(NC(=O)c3ccc(S(=O)(=O)N(C)c4ccccc4)cc3)cc2s1	-13	-1	30*	-2	x	-11	27*	25
O=C(CNC(=O)c1ccc(Br)cc1)NCC(=O)OCC(=O)c1ccccc1	16	-1	42*	0	-5	3	14*	10
CC1(C)Cc2c(sc3[nH]c(=S)n(Cc4ccco4)c(=O)c23)CO1	32	0	34*	0	x	-2	7	17
Cc1c(Cl)sn(-c2ccc(Cl)cc2)c1=O	x	0	73*	x	106	8	13	70*
O=C(/C=C/c1ccc(Cl)c([N+](=O)[O-])c1)Nc1cccc(NC(=O)c2ccco2)c1	43	-1	45*	0	x	-12	53*	57*
COC(=O)c1sccc1S(=O)(=O)Nc1ccc(C(O)(C(F)(F)F)C(F)(F)F)cc1	x	0	20	x	-17	-6	x	x
O=C(NCC(c1cccs1)N1CCOCC1)c1ccccc1NS(=O)(=O)c1ccc(Cl)c([N+](=O)[O-])c1 (configuration not stated)	8	0	29*	0	x	-7	4	5
COc1ccc(-c2nc3ccc(Br)cn3c2Cc2ccsc2)cc1OC	x	x	x	x	x	-6	x	x
Fc1ccc(NC(=S)Nc2ccc3nccnc3c2)cc1	37	2	36*	0	5	-6	-2	-1
O=C(CSc1c2c(nc3ccc(Cl)cc13)CCCC2)N1CCN(C(=O)c2ccco2)CC1	x	-2	41*	x	23	-5	-10	21
O=C(NCc1ccco1)c1ccc(-c2ccc(F)c(F)c2)c2ccoc12	x	0	21	x	-43	-4	x	x
O=C(O)CSc1cnc2ccccc2n1	7	1	9	0	x	-1	x	x
CC(C)(C)c1ccc(/C=N/Nc2ccc(C(=O)O)cc2)cc1	6	-1	16	0	4	-4	x	x
CC(C)OP(=O)(OC(C)C)/C(C=O)=N\Nc1ccc([N+](=O)[O-])cc1	-10	-3	39*	0	1	-3	9	8
C/C(=N\Nc1cc(N2CCCCC2)nc(C)n1)c1ccc(Br)cc1	0	0	-1	0	13	-9	x	x
O=C(NC1CCCC1)C1C(c2ccc(C(F)(F)F)cc2)=Nc2ccccc2N1C(=O)c1ccccc1 (configuration not stated)	x	x	x	x	x	-8	x	x
CNC(=O)c1cc(Oc2ccc(NC(=O)Nc3ccc(Cl)c(C(F)(F)F)c3)cc2)ccn1	x	1	47*	0	-8	-8	4	40*
Nc1c(Cl)cc(C(=O)NC2CC2)cc1Cl	x	-1	-7	x	-4	2	x	x
CCN1CCS/C1=C/C=C/C1=[N+](CC)CCS1	4	0	-10	0	-16	x	x	x
C=C(C)CN(CC)C(=O)CCc1nnc(CCCc2ccccc2)o1	-8	-1	31*	0	x	1	-2	-11
CC1=C(C#N)C(=O)NC1(C)O (configuration not stated)	x	-2	6	x	-7	-4	x	x
CS(=O)(=O)c1ccc(C(=O)OCC(=O)NC(=O)C2COc3ccccc3O2)cc1[N+](=O)[O-] (configuration not stated)	x	-2	31*	0	15	6	13	21
SMILES	Calb FLC	MC4R ag barr	MC4R antag cAMP	Efflux pump inh	H9c2 TAG inh	GalR3 antagonist	U2OS cAMP counter	MC4R cAMP antag
CC(=O)c1ccc(NC(=O)C2(S(=O)(=O)c3ccccc3)CC2)cc1	-44	0	30*	0	-3	1	0	-3
CNC(=O)NC(=O)C(C)OC(=O)c1c2c(nc3ccccc13)/C(=C/c1cccs1)CC2 (configuration not stated)	5	8	30*	-1	x	-2	4	17
CCOC(=O)C1(C)CCCN1C(=O)c1snnc1C (configuration not stated)	x	-3	3	x	-2	-6	x	x
Cc1cccc(NC(=O)NCC2CC2)c1	2	-1	30*	0	x	-13	-4	-20
O=C1CNC(=O)/C1=C/c1ccc(Br)cc1	-9	0	32*	0	-3	-2	1	-6
CC1(C)C(c2ccco2)=[N+]([O-])C2(CCCCC2=O)N1O (configuration not stated)	-3	-1	10	0	6	-5	x	x
Cc1c(C(=O)O)oc2ccc(S(=O)(=O)NCc3ccc(F)cc3)cc12	2	-1	-4	-1	x	-6	x	x
Cc1ccc(S(=O)(=O)/N=C2/C=C(Sc3ncn[nH]3)C(=O)c3ccccc32)cc1	x	-1	48*	0	x	x	27*	35*
CCCCS(=O)(=O)N1CCN(C(=O)C(=O)c2cccc(C(F)(F)F)c2)CC1	x	x	x	x	x	-4	x	x
COCCn1c(SCC(=O)NC2CCCCC2C)nnc1-c1ccncc1 (configuration not stated)	-4	0	29*	0	x	-9	0	-4
CCOC(=O)C1=C(O)/C(=C/c2ccc(OCC(=O)O)c(OCC)c2)SC1=Nc1ccc(C)cc1	70	0	29*	0	2	-1	-6	-2
OC[C@@H]1CN(Cc2ccc(Cl)cc2)C[C@H](n2cnc3c(N4CCN(c5ccccc5)CC4)ncnc32)O1	x	4	8	x	14	-7	x	x
COc1cccc(C=NNC(=O)c2ccncc2)c1O	x	-1	1	x	39	-1	x	x
